# Laboratory results: ChEMBL document CHEMBL4196194, “De Novo Design of α-Helical Lipopeptides Targeting Viral Fusion Proteins: A Promising Strategy for Relatively Broad-Spectrum Antiviral Drug Discovery” (J Med Chem, 2018)
# pEC50: −log10 of the molar value. The source made the active and inactive calls. No cut-off for these calls is given here. Where a SMILES comes first, the peptide text is derived from it. [ ]: non-standard residue; d: D form. The star is where a group is joined. Palmitoyl = CCCCCCCCCCCCCCCC(=O)*; βAla = NCCC(=O)O
# Legend:
# Lipid bilayer = test: Binding affinity to POPC LUV liposome system at 15 uM
# Summary of the method: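 Isothermal titration calorimetry at 25 °C. POPC large unilamellar vesicles (13 mM in the syringe) were titrated into peptide in the cell (15 μM) over 20 injections, 120 s apart, with stirring at 750 rpm. The binding constant was derived from the heat released during peptide–lipid binding.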
# Influenza A virus [1] = test: Antiviral activity against Influenza A virus (A/Puerto Rico/8/1934(H1N1)) infected in HEK293T cells assessed as inhibition of viral replicon activity up to 40 uM incubated for 30 hrs by dual-Glo luciferase assay; format: functional, organism-based
# Summary of the method: (§1)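 HEK293T cells (2.5 × 10^4/well) transfected with plasmids for NP, PB1, PB2, PA plus p0LN-S-Luc firefly and pRL-SV40 Renilla reporters; serially diluted compound added 6 h post-transfection, luciferase read after 30 h by Dual-Glo. Activity = firefly/Renilla ratio; % inhibition normalized to positive and negative controls, curve-fitted; three independent measurements.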
# [2] = tested on: Middle East respiratory syndrome-related coronavirus; test: Antiviral activity against MERS-CoV pseudovirus infected in human HuH7 cells treated with 30 mins pre-treated pseudovirus/compopund mixture and measured after 48 hrs by luciferase reporter assay; format: functional, organism-based
# Summary of the method: (§2)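 Serially diluted peptide premixed with MERS-CoV pseudovirus 30 min at 37 °C, then added to Huh-7 cells; medium replaced at 12 h postinfection and cells cultured a further 48 h at 37 °C before luciferase read-out.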
# [3] = tested on: Middle East respiratory syndrome-related coronavirus; test: Antiviral activity against MERS-CoV pseudovirus infected in human HuH7 cells treated with 30 mins pre-treated pseudovirus/compopund mixture up to 40 uM and measured after 48 hrs by luciferase reporter assay; format: functional, organism-based; summary of the method: as §2
# [4] = Cytotoxicity in MDCK cells assessed as reduction in cell viability incubated for 72 hrs by cell-titer-Glo cell viability assay; format: cell-based, Canis lupus familiaris; conditions: dog
# Influenza A virus [5] = test: Antiviral activity against Influenza A virus (A/Puerto Rico/8/1934(H1N1)) infected in HEK293T cells assessed as inhibition of viral replicon activity incubated for 30 hrs by dual-Glo luciferase assay; format: functional, organism-based; conditions: HEK-293T; summary of the method: as §1
# Influenza A virus [6] = test: Antiviral activity against influenza A virus Hong Kong/8/1968(H3N2) infected in HEK293T cells assessed as inhibition of viral replicon activity incubated for 30 hrs by dual-Glo luciferase assay; format: functional, organism-based; conditions: HEK-293T; summary of the method: as §1
# Influenza A virus [7] = test: Antiviral activity against influenza A virus assessed as inhibition of viral replicon activity up to 100 uM incubated for 30 hrs by firefly luciferase reporter gene assay; format: functional, organism-based; summary of the method: as §1
compound,measurement,setting,value
CC[C@H](C)[C@H](NC(C)=O)C(=O)N[C@@H](CCC(=O)O)C(=O)N[C@@H](CCC(=O)O)C(=O)N[C@H](C(=O)N[C@@H](CCC(N)=O)C(=O)N[C@@H](CCCCN)C(=O)N[C@@H](CCCCN)C(=O)N[C@H](C(=O)N[C@@H](CCC(=O)O)C(=O)N[C@@H](CCC(=O)O)C(=O)N[C@H](C(=O)N[C@@H](CCC(N)=O)C(=O)N[C@@H](CCCCN)C(=O)N[C@@H](CCCCN)C(=O)N[C@H](C(=O)N[C@@H](CCC(=O)O)C(=O)N[C@@H](CCC(=O)O)C(=O)N[C@H](C(=O)N[C@@H](CCC(N)=O)C(=O)N[C@@H](CCCCN)C(=O)N[C@@H](CCCCN)C(=O)N[C@H](C(=O)N[C@@H](CCC(=O)O)C(=O)N[C@@H](CCC(=O)O)C(=O)N[C@H](C(=O)N[C@@H](CCC(N)=O)C(=O)N[C@@H](CCCCN)C(=O)N[C@@H](CCCCN)C(=O)N[C@H](C(=O)N[C@@H](CCC(=O)O)C(=O)N[C@@H](CCC(=O)O)C(=O)N[C@H](C(=O)N[C@@H](CCC(N)=O)C(=O)N[C@@H](CCCCN)C(=O)N[C@@H](CCCCN)C(=O)NCCC(=O)N[C@@H](CCCCNC(C)=O)C(N)=O)[C@@H](C)CC)[C@@H](C)CC)[C@@H](C)CC)[C@@H](C)CC)[C@@H](C)CC)[C@@H](C)CC)[C@@H](C)CC)[C@@H](C)CC)[C@@H](C)CC (Ac-IEEIQKKIEEIQKKIEEIQKKIEEIQKKIEEIQKK[βAla]K(Ac)-NH2),Activity,Lipid bilayer,inactive
same,inhibition,Influenza A virus [1],inactive
same,Activity,[2],inactive
same,Activity,[3],inactive
CCCCCCCCCCCCCCCC(=O)NCCCC[C@H](NC(=O)CCNC(=O)[C@H](CCCCN)NC(=O)[C@H](CCCCN)NC(=O)[C@H](CO)NC(=O)[C@@H](NC(=O)[C@H](CCC(=O)O)NC(=O)[C@H](CCC(=O)O)NC(=O)[C@@H](NC(=O)[C@H](CCCCN)NC(=O)[C@H](CCCCN)NC(=O)[C@H](CO)NC(=O)[C@@H](NC(=O)[C@H](CCC(=O)O)NC(=O)[C@H](CCC(=O)O)NC(=O)[C@@H](NC(=O)[C@H](CCCCN)NC(=O)[C@H](CCCCN)NC(=O)[C@H](CO)NC(=O)[C@@H](NC(=O)[C@H](CCC(=O)O)NC(=O)[C@H](CCC(=O)O)NC(=O)[C@@H](NC(=O)[C@H](CCCCN)NC(=O)[C@H](CCCCN)NC(=O)[C@H](CO)NC(=O)[C@@H](NC(=O)[C@H](CCC(=O)O)NC(=O)[C@H](CCC(=O)O)NC(=O)[C@@H](NC(=O)[C@H](CCCCN)NC(=O)[C@H](CCCCN)NC(=O)[C@H](CO)NC(=O)[C@@H](NC(=O)[C@H](CCC(=O)O)NC(=O)[C@H](CCC(=O)O)NC(=O)[C@@H](NC(C)=O)[C@@H](C)CC)[C@@H](C)CC)[C@@H](C)CC)[C@@H](C)CC)[C@@H](C)CC)[C@@H](C)CC)[C@@H](C)CC)[C@@H](C)CC)[C@@H](C)CC)[C@@H](C)CC)C(N)=O (Ac-IEEISKKIEEISKKIEEISKKIEEISKKIEEISKK[βAla]K(Palmitoyl)-NH2),CC50 at 72 h,[4],> 100 µM
CCCCCCCCCCCCCCCC(=O)NCCCC[C@H](NC(=O)CCNC(=O)[C@H](CCCCN)NC(=O)[C@H](CCCCN)NC(=O)[C@H](Cc1ccc(O)cc1)NC(=O)[C@@H](NC(=O)[C@H](CCC(=O)O)NC(=O)[C@H](CCC(=O)O)NC(=O)[C@@H](NC(=O)[C@H](CCCCN)NC(=O)[C@H](CCCCN)NC(=O)[C@H](Cc1ccc(O)cc1)NC(=O)[C@@H](NC(=O)[C@H](CCC(=O)O)NC(=O)[C@H](CCC(=O)O)NC(=O)[C@@H](NC(=O)[C@H](CCCCN)NC(=O)[C@H](CCCCN)NC(=O)[C@H](Cc1ccc(O)cc1)NC(=O)[C@@H](NC(=O)[C@H](CCC(=O)O)NC(=O)[C@H](CCC(=O)O)NC(=O)[C@@H](NC(=O)[C@H](CCCCN)NC(=O)[C@H](CCCCN)NC(=O)[C@H](Cc1ccc(O)cc1)NC(=O)[C@@H](NC(=O)[C@H](CCC(=O)O)NC(=O)[C@H](CCC(=O)O)NC(=O)[C@@H](NC(=O)[C@H](CCCCN)NC(=O)[C@H](CCCCN)NC(=O)[C@H](Cc1ccc(O)cc1)NC(=O)[C@@H](NC(=O)[C@H](CCC(=O)O)NC(=O)[C@H](CCC(=O)O)NC(=O)[C@@H](NC(C)=O)[C@@H](C)CC)[C@@H](C)CC)[C@@H](C)CC)[C@@H](C)CC)[C@@H](C)CC)[C@@H](C)CC)[C@@H](C)CC)[C@@H](C)CC)[C@@H](C)CC)[C@@H](C)CC)C(N)=O (Ac-IEEIYKKIEEIYKKIEEIYKKIEEIYKKIEEIYKK[βAla]K(Palmitoyl)-NH2),CC50 at 72 h,[4],> 100 µM
CCOC(=O)C1=C[C@@H](OC(CC)CC)[C@H](NC(C)=O)[C@@H](N)C1 [OSELTAMIVIR],pEC50,Influenza A virus [5],5.83
same,pEC50,Influenza A virus [6],8.00
same,CC50 at 72 h,[4],> 100 µM
same,inhibition,Influenza A virus [7],inactive
